The values that follow come from ChEMBL document CHEMBL4251549, “Design, synthesis and biological evaluation of nitrogen-containing macrocyclic bisbibenzyl derivatives as potent anticancer agents by targeting the lysosome” (Eur J Med Chem, 2017).

Where a name gives a salt, the structure may show the parent alone. Active and inactive are the calls of the source. The calls are words filed in the database; no cut-off is given here.

The subject of assay [1] is A549. Description: Antiproliferative activity in human A549 cells at 25 ug/ml up to 20 hrs by xCELLigence RTCA SP based cellular impedance analysis. It is filed as functional, cell-based. The essentials:
(§1)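 After compound treatment, A549 cells plated at 2000 cells/well on E-plates. Proliferation tracked over time as real-time cellular impedance on an xCELLigence RTCA DP instrument. Hydroxychloroquine was the positive control. Representative of three independent experiments.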

For assay [2], the system named is A549. Description: Antiproliferative activity in human A549 cells at 25 ug/ml after 60 hrs by […] based cellular impedance analysis. It is filed as functional, cell-based.
The subject of assay [3] is A549. Description: Induction of apoptosis in human A549 cells assessed as early apoptotic cells at 50 ug/ml after 8 hrs by Annexin V-FITC/propidium iodide staining based flow cytometry (reference value: 0.03%). In kind it is functional. The essentials: (§2)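 A549 seeded at 5 × 10^5 per well and exposed to varying concentrations for 8 h. Harvested, washed twice in ice-cold PBS (0.01 M, pH 7.2), spun 5 min at 200 g, then stained with Annexin V-FITC/PI. Analysed by flow cytometry: Annexin V+/PI− scored apoptotic, double-positive necrotic or late apoptotic. Mean ± SD of three independent experiments.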

Assay [4] has as its system A549. Description: Induction of apoptosis in human A549 cells assessed as late apoptotic cells at 50 ug/ml after 8 hrs by Annexin V-FITC/propidium iodide staining based flow cytometry (reference value: 0.02%). It is filed as functional. Put shortly: as §2
Assay [5] concerns A549. Description: Induction of apoptosis in human A549 cells assessed as necrotic cells at 50 ug/ml after 8 hrs by Annexin V-FITC/propidium iodide staining based flow cytometry (reference value: 0.06%). It is filed as functional. The essentials:
as §2

Assay [6] concerns A549. Description: Induction of apoptosis in human A549 cells assessed as late apoptotic cells at 1 uM after 8 hrs by Annexin V-FITC/propidium iodide staining based flow cytometry (reference value: 0.02%). It is filed as functional. The essentials:
as §2
(In general: A flow cytometer gives signals particle by particle.)

Assay [7] relates to A549. Description: Antiproliferative activity in human A549 cells after 48 hrs by MTT assay. It is filed as functional, cell-based. The settings on record: A549, 48 h. The essentials:
(§3)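 Cells exposed to compound for 48 h. Viability read by MTT, with absorbance of the solubilised MTT product at 570 nm. IC50 derived from at least three independent experiments.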
For orientation: Tetrazolium dyes change colour on reduction, which living cells bring about.

Assay [8] relates to MCF7. Description: Antiproliferative activity in human MCF7 cells after 48 hrs by MTT assay. It is filed as functional, cell-based. The settings on record: MCF7, 48 h. Put shortly:
as §3

For assay [9], the system named is K562. Description: Antiproliferative activity in human K562 cells after 48 hrs by MTT assay. The settings on record: K562, 48 h. It is filed as functional, cell-based. The essentials:
as §3

The subject of assay [10] is A549. Description: Induction of apoptosis in human A549 cells assessed as cell shrinkage at 0.5 to 1 uM after 8 hrs by DAPI staining based fluorescence microscopic analysis. It is filed as functional. The essentials: (§4)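 A549 seeded on glass coverslips at 5 × 10^4/mL and grown 24 h, then treated 8 h. Washed in cold PBS and fixed in cold methanol/acetone (1:1). Stained with DAPI ([…]) for 10 min at room temperature, washed with PBS/Triton X-100, mounted in PBS:glycerol 1:1. Nuclear morphology examined by fluorescence microscopy.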

For assay [11], the system named is A549. Description: Induction of apoptosis in human A549 cells assessed as formation of granular apoptotic body at 0.5 to 1 uM after 8 hrs by DAPI staining based fluorescence microscopic analysis. In kind it is functional, cell-based. Put shortly: as §4
The subject of assay [12] is A549. Description: Induction of apoptosis in human A549 cells assessed as early apoptotic cells at 1 uM after 8 hrs by Annexin V-FITC/propidium iodide staining based flow cytometry (reference value: 0.03%). In kind it is functional. The essentials: as §2
In assay [13] the test system is A549. Description: Induction of apoptosis in human A549 cells assessed as necrotic cells at 1 uM after 8 hrs by Annexin V-FITC/propidium iodide staining based flow cytometry (reference value: 0.06%). In kind it is functional. Put shortly:
as §2

For assay [14], the system named is A549. Description: Induction of lysosomal rupture in human A549 cells 1 to 2 uM after 6 hrs by LysoTracker/AO dye based confocal microscopic analysis. In kind it is functional, cell-based. Put shortly:
(§5)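 A549 treated 6 h, then loaded with LysoTracker Red (50 nm) or acridine orange (5 mg/mL). Lysosomal integrity imaged by confocal microscopy, with rupture scored as "pale cells" showing fewer dye-accumulating lysosomes.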

Assay [15] has as its system A549. Description: Induction of lysosomal rupture in human A549 cells 1 to 2 uM after 6 hrs by LysoTracker/AO dye based flow cytometric analysis. It is filed as functional, cell-based. The essentials: (§6)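 A549 treated 6 h, then exposed to LysoTracker Red (50 nm) or acridine orange (5 mg/mL). Loss of lysosomal dye retention measured by flow cytometry on a FACSCalibur.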

The test system of assay [16] is A549. Description: Potency index, ratio of ADR IC50 to compound IC50 for antiproliferative activity in human A549 cells. It is filed as functional.
Assay [17] deals with MCF7. Description: Potency index, ratio of ADR IC50 to compound IC50 for antiproliferative activity in human MCF7 cells. It is filed as functional.
Assay [18] deals with K562. Description: Potency index, ratio of ADR IC50 to compound IC50 for antiproliferative activity in human K562 cells. It is filed as functional.
Assay [19] has as its system A549. Description: Antiproliferative activity in human A549 cells at 1.5 to 3 uM up to 5 hrs by xCELLigence RTCA SP based cellular impedance analysis. It is filed as functional, cell-based. Put shortly: as §1
For assay [20], the system named is A549. Description: Antiproliferative activity in human A549 cells at 1.5 to 3 uM up to 20 hrs by xCELLigence RTCA SP based cellular impedance analysis. In kind it is functional, cell-based. Put shortly:
as §1

Assay [21] has as its system A549. Description: Antiproliferative activity in human A549 cells at 1.5 to 3 uM after 60 hrs by xCELLigence RTCA SP based cellular impedance analysis. In kind it is functional, cell-based. The essentials: as §1
For assay [22], the system named is A549. Description: Induction of apoptosis in human A549 cells assessed as cell shrinkage at 2 to 4 uM after 8 hrs by DAPI staining based fluorescence microscopic analysis. In kind it is functional. Put shortly: as §4
The subject of assay [23] is A549. Description: Induction of lysosomal rupture in human A549 cells 2 to 4 uM after 6 hrs by LysoTracker/AO dye based confocal microscopic analysis. In kind it is functional, cell-based. Put shortly:
as §5

Assay [24] relates to A549. Description: Induction of lysosomal rupture in human A549 cells 2 to 4 uM after 6 hrs by LysoTracker/AO dye based flow cytometric analysis. It is filed as functional, cell-based. The essentials:
as §6

Regarding `CCN(CCO)CCCC(C)Nc1ccnc2cc(Cl)ccc12` (stereo not drawn) [HYDROXYCHLOROQUINE], the outcome with A549 [1] and in the assay with A549 [2] was Active. In addition, the Activity turned out to be 2.96% in the assay on A549 [3], 2.85% in the assay with A549 [4] and 10.37% in the assay with A549 [5].
The term IC50 denotes the midpoint of a concentration-inhibition curve. Low values mean greater potency, high ones weaker potency. `CN(C)CCOc1ccc2cc1Oc1ccc(cc1)CCc1cccc(OCCN(C)C)c1-c1ccc(cc1OCCN(C)C)CC2`: the Activity is 26.69% in the assay on A549 [6], 0.55% with A549 [12] and 52.68% in the assay on A549 [13]. Besides, the results for the IC50 with A549 [7], in the assay on MCF7 [8] and in the assay with K562 [9] were 510 nM, 230 nM and 190 nM, respectively. The outcome with A549 [10], with A549 [11], in the assay with A549 [14] and with A549 [15] was Active. Further, the “Ratio IC50” value with A549 [16], in the assay on MCF7 [17] and in the assay on K562 [18] was 3 - 10 in each case.
For `Oc1cc2ccc1-c1c(ccc(CN3CCCC3)c1O)CCc1ccc(cc1)Oc1cc(cc(CN3CCCC3)c1O)CC2`, the IC50 in the assay on A549 [7] was determined as 990 nM; with MCF7 [8] it was 430 nM; in the assay on K562 [9], 800 nM. For the same compound, the outcome in the assay on A549 [19], in the assay on A549 [20], in the assay on A549 [21], in the assay on A549 [22], with A549 [23] and in the assay on A549 [24] was Active.
Regarding `COc1cccc2c1C(=O)c1c(O)c3c(c(O)c1C2=O)C[C@@](O)(C(=O)CO)C[C@@H]3O[C@H]1C[C@H](N)[C@H](O)[C@H](C)O1` [DOXORUBICIN HYDROCHLORIDE], the figures for the IC50 with A549 [7], with MCF7 [8] and with K562 [9] were 1450 nM, 2300 nM and 610 nM, respectively.
With `CC(=O)Nc1cc2cc(c1O)Oc1ccc(cc1)CCc1cccc(O)c1-c1ccc(cc1O)CC2`, the IC50 in the assay on A549 [7], in the assay on MCF7 [8] and in the assay with K562 [9] was > 20000 nM throughout.
